Data reported in publication PMC8896403 (Cancer chemotherapy and pharmacology, 2021).
“And” between values parts separate entries of the source, which are not always exact repeats. Equal values may be shown once. Read-outs that look alike come from different tables or passages of the source.

Experiments:
[1] = cited from earlier work
human DIPG cell lines = conditions: cited from earlier work
[2] = cited from earlier work; remark: listed apart in the source
[3] = dog; cited from earlier work
P-gp = conditions: cited from earlier work
refractory solid tumors = conditions: 9 pediatric patients; cited from earlier work
high-grade gliomas = conditions: in combination with bevacizumab, twelve patients; cited from earlier work
[4] = cited from earlier work; remark: listed apart in the source
[5] = human plasma; cited from earlier work
[6] = murine plasma; cited from earlier work
[7] = cited from earlier work; remark: listed apart in the source
[8] = Protein binding in murine plasma; format: in vitro ADME; conditions: murine plasma compartment
[9] = Plasma and brain pharmacokinetics of panobinostat in CD-1 female mice; format: in vivo
Method in brief: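 Single tail-vein dose of 15 mg/kg (3 mg/mL in PBS with 20% DMSO and 20% PEG-400) given to 12 mice, with 3 killed at each of 1, 2, 4 and 7 h. Heparinized plasma and brains frozen at −80 °C. LC–MS with internal standard, using 9-point 1–500 ng/mL calibration fitted by 1/x2 regression. Cmax taken as highest observed concentration, AUC1–7 by trapezoidal rule, and clearance from a […] model.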

DIPG cultures = conditions: cited from earlier work
[10] = rat; cited from earlier work
[11] = Clearance predicted for the mouse by body surface area scaling; conditions: body surface area scaling from dog and rat
[12] = IP and IV administration; cited from earlier work
[13] = set-up: species or system human
[14] = intraperitoneal injection, single time-point 4 h
[15] = female, CD-1, mouse, brain, intravenous, 15 mg/kg
[16] = female, CD-1, mouse, brain, iv, 15 mg/kg
[17] = female, CD-1, mouse, brain/plasma, iv, 15 mg/kg
[18] = female, CD-1, mouse, plasma, intravenous, 15 mg/kg
[19] = female, CD-1, mouse, plasma, iv, 15 mg/kg

## Cc1nc(Nc2ncc(C(=O)Nc3c(C)cccc3Cl)s2)cc(N2CCN(CCO)CC2)n1 [dasatinib]
[1]
  concentrations in the brain after inhibition of P-gp with everolimus: increased concentrations

## Cc1[nH]c2ccccc2c1CCNCc1ccc(/C=C/C(=O)NO)cc1 [panobinostat, 2-hydroxypropanoic acid, compound with 2-(E)-Nhydroxy-3-[4-[[[2-(2-methyl-1H-indol-3-yl)ethyl]amino]methyl]phenyl]-2-propenamide]
Human DIPG cell lines; prior DIPG models
  IC50: 28.3 nM
Human DIPG cell lines; range in human DIPG cell lines
  IC50: 12.1 to 28.3 nM
[2]
  BCS class: Class II
  permeability (BCS): high permeability
  solubility (BCS): low solubility
[3]
  volume of distribution: 42 L/kg
P-gp
  P-gp substrate status: substrate of P-gp
Refractory solid tumors
  objective response: No patient had an objective response
  patients with stable disease: 3 patients
  tolerability: acceptable tolerability
high-grade gliomas
  median progression free survival (PFS): 4.3 months
  patients achieving a partial response: Three
  patients with stable disease: 6 patients
[4]
  brainstem concentration relative to cerebral cortex (times): more than 7
[4]; [14]
  concentration in brainstem tumor tissue: 550 ± 51 nM
  concentration in cerebral cortex: 70 ± 10 nM
[5]
  protein binding: 75–90%
[6]
  protein binding: approximately 60%
[7]
  brain penetration in clinical reports: minimal to no brain penetration
[7]; prior studies
  concentrations in the CSF: negligible concentrations
[8]
  drug unbound in plasma: 40%
[9]; 15 mg/kg IV, mice, trapezoidal rule, 1 h to 7 h
  AUC1–7 for brain: 250 ng·h/g
[9]; [15]
  concentration at 1 h: 60.5 ng/g and 63.2 ng/mL and 181 nM
  concentration at 2 h: 42.9 ± 5.4 ng/g
  concentration at 4 h: 33.2 ± 6.1 ng/g
  concentration at 7 h: 28.1 ng/g and 29.4 ng/mL and 84.1 nM
[9]; [16]
  Cmax: 72.4 ng/g
  Vd: 49.8 L/kg
[9]; [17]
  Kp: 2.63
  Kp at 1 h: 2.22
  Kp at 2 h: 5.67
  Kp at 4 h: 22.4
  Kp at 7 h: 12.1
[9]; [18]
  Vd: 53.8 L/kg
  clearance: 967 mL/min/kg
  concentration at 1 h: 27.3 ± 2.5 ng/mL
  concentration at 2 h: 7.56 ± 1.8 ng/mL
  concentration at 4 h: 1.48 ± 0.56 ng/mL
  concentration at 7 h: 2.33 ± 1.18 ng/mL
[9]; [19]
  AUC: 95 ng·h/mL
  Cmax: 132 ng/mL
  Vd: 140 L/kg
  clearance: 1360 mL/min/kg
DIPG cultures
  DIPG cultures demonstrating sensitivity: 12 of the 16
[10]
  volume of distribution: 40.2 L/kg
[11]
  clearance predicted in the mouse: 918 mL/min/kg
[12]
  concentrations in xenograft, intestine, bladder, and heart tissue versus plasma: higher concentrations
[13]; corresponding to 45.95 ng/g
  expected human brain nanomolar concentration: approximately 142.2 nM
[13]; pediatric Cmax 20.7 ng/mL x brain to plasma ratio 2.22
  expected human brain concentration: approximately 45.95 ng/g

## COc1cc2c(Nc3ccc(Br)cc3F)ncnc2cc1OCC1CCN(C)CC1 [vandetanib]
[1]
  concentrations in the brain after inhibition of P-gp with everolimus: increased concentrations
